Assay results pooled from the literature.
Target: Beta-secretase 1 (BACE1, Homo sapiens, UniProt P56817)
Mode: inhibitor

Compound | assay | setting | IC50
COc1ccc2c(c1)OC1Oc3cc(O)cc(O)c3C(=O)C21O (stereo not drawn) | enzyme activity |  | 139 µM
[H]/N=C1\N[C@](C)(c2cccc(Nc3cnc(C4CC4)nc3)c2Cl)CC(=O)N1[C@H]1CCO[C@@H](C)C1 | enzyme activity, FRET |  | > 10 µM
CC(C)=CCc1c(O)cc(O)c2c(=O)c(-c3ccc(O)cc3)coc12 | enzyme activity |  | 27 µM
CC[C@H](C[C@H](O)[C@@H](N)COc1ccc(-c2ccc(F)cc2)c(OCCCOC)c1)C(=O)N[C@H](C(=O)NCc1ccc(Cl)cc1)[C@@H](C)CC | enzyme activity | pH 4.5 | 1.1 µM
CC1(c2ccccc2)COCC(N)=N1 (stereo not drawn) | enzyme activity, FRET | pH 5 | 200 µM
Cc1cc2cc(c1)C(=O)N[C@H]([C@H](O)CN(Cc1cccc(C(C)C)c1)C(=O)OC(C)(C)C)CCC/C=C/CCCC2=O | enzyme activity in cells |  | > 10 µM
CN(C)c1nc(N2CCCC2)nc2ccccc12 | enzyme activity, FRET | pH 5 | 500 µM
C=C(C)[C@@H]1CCC(C)=C[C@H]1c1c(O)cc2occ(-c3ccc(O)cc3)c(=O)c2c1O (relative stereo) | enzyme activity |  | > 200 µM
CC[C@H](C)[C@H](NC(=O)[C@@H](C[C@H](O)[C@@H](N)COc1ccc(-c2ccc(F)cc2)c(OCCCOC)c1)C(C)C)C(=O)NCc1ccc(Cl)cc1 | enzyme activity | pH 4.5 | 0.81 µM
